hERG protect = hERG (human) protection from proarrhythmic block; Q12809; CHO-hERG, FluxOR thallium flux, dofetilide IC70 present; activation (rescue from dofetilide block), less the hit threshold, % at 10 µM; actives 0.51% (n = 310,000); AID 1511;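 active = activation above the mean of controls blocked by dofetilide plus 5 SD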;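 note: thallium influx through hERG after potassium depolarization seen as dye fluorescence rise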
KCNK9 block = blocks the human KCNK9 two-pore domain potassium channel; actives 1.2% (n = 310,000); HEK293 KCNK9, FluxOR thallium flux fluorescence; hits give low values; AID 488922; B-score at 10 µM;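 active = ratio B-score over 3 SD below the library mean, with starting fluorescence within 5 SD of its mean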;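 note: negative B-score means less thallium flux so channel inhibition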
KCNK3 block = human KCNK3 channel inhibition, primary screen; actives 0.84% (n = 340,000); CHO-KCNK3 thallium flux, FluxOR fluorescence; hits give low values; B-score at 10 µM; O14649;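 active = B-score under library mean minus 4 SD, starting fluorescence ratio at most library mean plus 5 SD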;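 note: more negative B-score means stronger inhibition of thallium flux through KCNK3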
Kir21 inh = inhibitors of mouse Kir2.1 inward-rectifier potassium channel; HEK293-Kir2.1, FluxOR thallium flux fluorescence; hits give low values; B-score at 10 µM; actives 0.85% (n = 310,000); AID 1672;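 active = fluorescence ratio B-score at or below minus 3 SD of library scores, with starting-brightness B-score within 2 SD, cut at about -4.2 in these data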;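 note: channel flux triggered by added potassium and thallium sulfate stimulus; B-score of peak minus minimum fluorescence over baseline after thallium stimulus; more negative B-score means stronger Kir2.1 block with less thallium influx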
KCNQ1 act = human KCNQ1 channel potentiation or activation; actives 0.35% (n = 310,000); B-score at 10 µM; CHO-K1 KCNQ1, thallium flux FluxOR fluorescence; hits give high values;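 active = fluorescence ratio B-score, a plate-corrected score, at least three library SD, with initial intensity B-score within 5 SD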
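assay system = CHO-K1 cells stably expressing KCNQ1 | medium = assay buffer, equal DMSO in all wells | timing = 37 °C overnight plating, 90-min dark dye load, 20-min compound pretreatment | measured by = kinetic FluxOR thallium fluorescence, 10-s 1-Hz baseline, 110-s post-stimulus read | measure = fluorescence change relative to baseline, converted to B score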
KCNQ1 inh = inhibitors of human KCNQ1 potassium channel | P51787 | CHO-K1 KCNQ1, FluxOR thallium flux fluorescence; hits give high values | B-score at 10 µM | actives 1.3% (n = 310,000) | AID 2642;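 active = compounds whose thallium flux B-score, printed positive for inhibition, exceeds three library SD while starting fluorescence stays within three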;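 note: channel opened by potassium depolarization with thallium stimulus after 20 min compound exposure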
KCNQ1 inh valid = reconfirmed blocker of the human KCNQ1 potassium channel. inhibition, % at 10 µM. AID 588353. KCNQ1 cell line, FluxOR thallium flux fluorescence. actives 93% (n = 1,600). shares compounds with KCNQ1 inh;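 active = primary screen active, with duplicate mean exceeding buffer control mean plus 3 SD of buffer wells, cut at about 28% in these data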;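 note: 0% = buffer control ratio and 100% = XE991 inhibitor control ratio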
CHO Tl flux = activity in parental CHO cells lacking KCNQ1; shares compounds with KCNQ1 inh; parental CHO-K1, FluxOR thallium flux fluorescence ratio; hits give low values; zero means no signal rise above baseline; fluorescence ratio (Tl flux) at 10 µM; actives 21% (n = 1,600); AID 588366;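 active = mean of duplicate thallium-flux fluorescence ratios in parental host cells more than 5 SD below the buffer control mean, cut at about 0.38 in these data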;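 note: ratio is peak minus minimum fluorescence divided by baseline fluorescence; actives read low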
KCNQ1 APC inh = human KCNQ1 inhibition validated by electrophysiology. shares compounds with KCNQ1 inh. actives 20% (n = 490). calls only at 10 µM. KCNQ1-CHO cells, automated patch clamp current. AID 624120;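 active = KCNQ1 current drop exceeding 3 SD of negative control wells, seen in both duplicate runs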;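 note: steady state current during a 2 s step from -80 to +40 mV; negative values mean current inhibition and positive values mean potentiation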
KCNQ2 inh = KCNQ1 inhibitor that also blocks rat KCNQ2 channel; KCNQ2 cells, FluxOR thallium flux fluorescence; inhibition, % at 10 µM; actives 71% (n = 1,600); AID 651746; shares compounds with KCNQ1 inh;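 active = mean percent inhibition of the KCNQ2 thallium signal more than 5 SD above the buffer-only control wells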;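 note: KCNQ2 expressed in CHO cells; 0% = buffer control wells and 100% = XE-991 inhibitor control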
Target sequence (O88943 whole entry, looked up): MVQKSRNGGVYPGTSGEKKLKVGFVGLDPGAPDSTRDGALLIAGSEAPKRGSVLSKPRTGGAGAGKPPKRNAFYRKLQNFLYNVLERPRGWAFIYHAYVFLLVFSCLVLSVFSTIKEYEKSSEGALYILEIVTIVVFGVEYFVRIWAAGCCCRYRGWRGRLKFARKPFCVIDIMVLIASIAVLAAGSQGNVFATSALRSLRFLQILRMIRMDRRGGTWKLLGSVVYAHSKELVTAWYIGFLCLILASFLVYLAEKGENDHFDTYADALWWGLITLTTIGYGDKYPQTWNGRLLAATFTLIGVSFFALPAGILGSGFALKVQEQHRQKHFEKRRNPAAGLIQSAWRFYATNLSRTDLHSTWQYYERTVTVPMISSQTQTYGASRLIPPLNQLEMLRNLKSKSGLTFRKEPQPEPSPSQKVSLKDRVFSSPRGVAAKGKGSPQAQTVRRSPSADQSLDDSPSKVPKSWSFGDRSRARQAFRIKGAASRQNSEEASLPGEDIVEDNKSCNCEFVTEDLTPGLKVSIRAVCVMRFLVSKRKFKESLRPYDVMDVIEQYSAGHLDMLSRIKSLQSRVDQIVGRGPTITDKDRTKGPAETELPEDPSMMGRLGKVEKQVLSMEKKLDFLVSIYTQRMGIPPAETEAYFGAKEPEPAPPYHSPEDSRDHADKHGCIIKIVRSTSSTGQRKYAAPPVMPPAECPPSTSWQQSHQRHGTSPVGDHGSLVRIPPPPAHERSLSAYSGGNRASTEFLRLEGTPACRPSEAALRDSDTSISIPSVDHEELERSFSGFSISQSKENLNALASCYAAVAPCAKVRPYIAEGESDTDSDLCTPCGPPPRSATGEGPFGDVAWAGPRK
KCNQ1 KCNE1 spec = human KCNQ1/KCNE1 inhibition in KCNQ1 specificity screen. inhibition, % at 10 µM. shares compounds with KCNQ1 inh. AID 652147. actives 77% (n = 1,600). KCNQ1/KCNE1 cells, FluxOR thallium flux fluorescence;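 active = mean percent inhibition of duplicate wells above the buffer-only control mean plus 3 SD of those controls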;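 note: 0% = buffer only wells and 100% = XE-991 inhibitor control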
KCNK9 inh conf = confirmation of human KCNK9 potassium channel inhibitors | shares compounds with KCNK9 block | HEK293 KCNK9 cells, FluxOR thallium flux fluorescence | inhibition, % at 10 µM | actives 43% (n = 4,900) | AID 492992;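 active = thallium signal inhibited by more than 5 SD of the compound-free buffer control wells, on both duplicate plates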;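 note: 0% = assay buffer control wells without compound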
Kir21 sel = tests whether KCNK9 modulators also affect mouse Kir2.1 | inhibition, % at 10 µM | Kir2.1 cells, FluxOR thallium flux fluorescence | shares compounds with KCNK9 block | actives 4% (n = 4,900);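 active = thallium signal drop more than 5 SD beyond the mean of the no-compound control wells, seen in both duplicate plates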;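 note: signal is fluorescence rise after thallium addition divided by baseline fluorescence; plate controls were assay buffer only for no effect and full block by chlorpromazine control for full effect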
KCNK9 uninduced = non-induced cell nonspecific activity of KCNK9 modulators; shares compounds with KCNK9 block; non-induced KCNK9-HEK293, FluxOR thallium flux; inhibition, % at 10 µM; actives 40% (n = 4,900);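 active = thallium signal drop beyond 5 SD of the untreated control mean, on both duplicate plates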;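 note: plate controls were buffer only IC0 wells for no effect and SID17386958 at its maximal inhibitory level for full effect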
KCNK3 confirm = confirmation of human KCNK3 two-pore domain potassium channel inhibitors | shares compounds with KCNK3 block | CHO-KCNK3 thallium flux, FluxOR fluorescence; 0% buffer, 100% carvedilol maximal block | ratio percent of control, % at 10 µM | actives 99% (n = 2,400);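 active = ratio percent of control, averaged over triplicates, above buffer control mean plus 5 SD, cut at about 64% in these data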;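 note: ratio is the fluorescence rise from min to max over baseline after thallium stimulus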
KCNK3 uninduced = KCNK3 inhibitor counter-screen hit in non-induced cells. actives 40% (n = 2,400). thallium flux ratio (lower = more inhibition) at 10 µM. shares compounds with KCNK3 block. non-induced KCNK3 parental cells, FluxOR thallium flux; hits give low values;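 active = thallium flux ratio, averaged over three wells, more than 5 SD below the buffer control mean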;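 note: host cells are CHO cells without KCNK3 induction; ratio is peak minus trough fluorescence over baseline then normalized to buffer controls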
An asterisk follows results filed as active; i = inactive; nt = no result given; + = active, no number. The list is not random: actives were taken first. Their share in the collection is about 3.8%.

SMILES | hERG protect | KCNK9 block | KCNK3 block | Kir21 inh | KCNQ1 act | KCNQ1 inh | KCNQ1 inh valid | CHO Tl flux | KCNQ1 APC inh | KCNQ2 inh | KCNQ1 KCNE1 spec | KCNK3 confirm | KCNK3 uninduced | others
CCOC(=O)c1cc(=O)c2ccc(OCC(=O)Nc3ccc(F)cc3)cc2o1 | -3 | i | i | 3.1 | i | i | nt | nt | nt | nt | nt | nt | nt
Cc1cc(-c2ccc(C(C)C)c(S(=O)(=O)N3CCOc4ccccc43)c2)on1 | -8 | -6.7* | -12* | 0.83 | i | 7* | 96* | 0.39 | i | 83%* | 107%* | 111* | i
COc1ccc(NC(=O)c2ccccc2OCc2ccc(F)cc2)c(OC)c1 | -11 | -12* | -11* | 0.58 | i | 8* | 76* | 0.45 | nt | 85%* | 108%* | 108* | i | KCNK9 inh conf=72%*;Kir21 sel=i;KCNK9 uninduced=32%*
CC(C)CCOC(=O)C[N+](C)(C)CCOC1CC2CCC1(C)C2(C)C (stereo not given) | -12 | i | i | -2.5 | i | i | nt | nt | nt | nt | nt | nt | nt
N#CC1=C(N)NC(SCc2ccc(Br)cc2)=C(C#N)C12CCCCC2 | -13 | -6.8* | -12* | 0.02 | i | 18* | 140* | 0.31* | nt | 115%* | 159%* | 126* | 0.13*
COc1ccc(S(=O)(=O)N2CCN(c3cccc(C)c3C)CC2)cc1 | -9 | i | i | 1.4 | i | 9* | + | 0.35* | nt | i | i | nt | nt | KCNK9 inh conf=i;Kir21 sel=i;KCNK9 uninduced=i
CCc1cc(=S)n2c([nH]c3ccccc32)c1C#N | -11 | i | -9.3* | 0.05 | i | 11* | 102* | 0.44 | i | 112%* | 82%* | 137* | 0.057*
COc1cc(OC)c(OC)cc1CN1CCN(c2ccc(F)cc2)CC1 | -9 | i | i | -0.42 | i | i | nt | nt | nt | nt | nt | nt | nt | KCNK9 inh conf=i;Kir21 sel=i;KCNK9 uninduced=i
c1ccc(CC2CCN(C3=Nc4cccc5cccc3c45)CC2)cc1 | -35 | -9* | i | -1.4 | i | 13* | 150* | 0.34* | nt | 121%* | 135%* | nt | nt | KCNK9 inh conf=36%*;Kir21 sel=35%*;KCNK9 uninduced=38%*
C(=N\N1CCN(Cc2cccc3ccccc23)CC1)/c1cccs1 | -4 | i | i | 0.69 | i | i | nt | nt | nt | nt | nt | nt | nt | KCNK9 inh conf=i;Kir21 sel=i;KCNK9 uninduced=i
COC(=O)c1ccc(NC(=S)NC2CCc3ccccc32)cc1 (stereo not given) | -9 | i | -8.8* | 0.12 | i | 7* | 68* | 0.52 | nt | 65%* | 58%* | 93* | i
CCOC(=O)C1CCCN(c2cc(=O)n(C3CCCCC3)c(=O)[nH]2)C1 (stereo not given) | -8 | i | i | 1.4 | i | i | nt | nt | nt | nt | nt | nt | nt
CC(C)=CCc1c(O)cc2oc3c(CC=C(C)C)c(O)c(O)c(CC=C(C)C)c3c(=O)c2c1O | -34 | -13* | -9.2* | 0.12 | i | 16* | 150* | 0.35* | nt | 124%* | + | 146* | 0.11* | KCNK9 inh conf=62%*;Kir21 sel=i;KCNK9 uninduced=34%*
Cc1ccc2c(c1)N(CC(=O)NCCc1ccccc1)C(=O)c1cccnc1O2 | -11 | i | i | -1.6 | i | i | nt | nt | nt | nt | nt | nt | nt | KCNK9 inh conf=i;Kir21 sel=i;KCNK9 uninduced=i
COc1ccc(NC(=O)CN(C)C(=O)Cc2c(C)nc3ccccc3c2C)cc1 | -16 | i | i | -1.3 | i | i | nt | nt | nt | nt | nt | nt | nt
CCOC(=O)C1CCN(CC(O)COCc2ccccc2)CC1 (stereo not given) | -4 | i | i | 1.4 | i | i | nt | nt | nt | nt | nt | nt | nt
CCc1ccc(CN(C)C(=O)c2cc(COc3cccc4cnccc34)on2)cc1 | -14 | -10* | -14* | 1.6 | i | 11* | 160* | 0.33* | nt | 132%* | + | 127* | 0.15* | KCNK9 inh conf=i;Kir21 sel=i;KCNK9 uninduced=i
CCN(C(=O)Cc1ccc(Br)cc1)C1CCCCC1 | -13 | i | i | -0.87 | i | i | nt | nt | nt | nt | nt | nt | nt
CNc1ccccc1C(C)(C)c1cc(-c2cccc(Br)c2)no1 | -22 | i | -11* | 0.61 | i | 6* | 122* | 0.46 | i | 106%* | 117%* | 121* | 0.15*
O=C(OCCNc1nc(-c2ccccc2)nc2ccccc12)c1cccnc1 | -16 | i | i | -1.5 | i | i | nt | nt | nt | nt | nt | nt | nt
CCOC(=O)c1ccc(NC(=O)COc2ccc(CNCCO)cc2OCC)cc1 | -7 | i | i | 1.5 | i | i | nt | nt | nt | nt | nt | nt | nt
CC(=O)/C=C/c1ccccc1Oc1c(F)c(F)nc(F)c1F | -5 | i | i | -1.1 | i | i | nt | nt | nt | nt | nt | nt | nt | KCNK9 inh conf=i;Kir21 sel=i;KCNK9 uninduced=i
COC(=O)c1ccc2c(=O)n(CCN3CCOCC3)c(SCC(=O)NCc3ccccc3)nc2c1 | -9 | i | i | -0.25 | i | i | nt | nt | nt | nt | nt | nt | nt
Cc1onc(-c2ccccc2)c1C(=O)OCCOc1cccc(Cl)c1 | -9 | i | -14* | 0.13 | i | 7* | 86* | 0.42 | nt | 86%* | 150%* | 90* | i
CN(C)c1nc(C=C(C#N)C#N)c(Cl)n1-c1ccc(F)cc1 | -10 | i | i | 0.12 | i | i | nt | nt | nt | nt | nt | nt | nt
CCOc1ccccc1NC(=O)C(OC(=O)c1cc(C)oc1C)c1ccccc1 (stereo not given) | -11 | -7.9* | i | -1.3 | i | 6* | 82* | 0.33* | nt | 105%* | 86%* | 106* | i

Bioassay records from PubChem BioAssay.
